Measured values: ChEMBL document CHEMBL3272032, “Antifolate studies. Activities of 40 potential antimalarial compounds against sensitive and chlorguanide triazine resistant strains of folate-requiring bacteria and Escherichia coli” (J Med Chem, 1977)
The source made the active and inactive calls. The calls are words filed in the database; no cut-off is given here.

Assays:
Lacticaseibacillus casei [1] = assay: Antibacterial activity against chlorguanide triazine-resistant Lactobacillus casei ATCC 7469 assessed as reduction in growth in presence of 0.001 ug/ml folic acid; assay type: functional, organism-based
Method in brief: (§1)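 Folate-requiring strains grown in medium with folic acid, 0.002 µg/ml for S. faecium and 0.001 µg/ml for L. casei; P. cerevisiae given folinic acid, 0.001 µg/ml. Resistant substrains came from serial transfer in rising chlorguanide triazine, and the most resistant were used. Compounds tested up to 1000 µg/ml, or 100 µg/ml when supply was limited. Growth read as Klett turbidity; IC50 is the µM concentration giving 50% growth inhibition.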

Enterococcus faecium [2] = assay: Antibacterial activity against sensitive Streptococcus faecium ATCC 8043 assessed as reduction in growth in presence of 0.002 ug/ml folic acid; assay type: functional, organism-based
Method in brief: (§2)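 Folate-requiring strains in the medium of the earlier assay method. Folic acid was 0.002 μg/ml for S. faecium and 0.001 μg/ml for L. casei. Turbidity read on a Klett-Summerson colorimeter. IC50 is the micromolar concentration reducing growth to 50% of control. Top concentration was 1000 μg/ml, or 100 μg/ml if supply was limited.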

Plasmodium berghei [3] = assay: Antimalarial activity against Plasmodium berghei infected in sc dosed mouse assessed as active dose required to increase of 100% in mean survival time; assay type: functional; settings: read-out: MED
Method in brief: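 Mice received a standard blood-induced P. berghei inoculum and were then treated with one subcutaneous dose of compound suspended in peanut oil. The minimum active dose is the lowest dose that raised mean survival time by 100%.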

Pediococcus [4] = assay: Antibacterial activity against chlorguanide triazine-resistant Pediococcus cerevisiae ATCC 808 assessed as reduction in growth in presence of 0.001 ug/ml folinic acid; assay type: functional; method in brief: as §1
[5] = Antibacterial activity against chlorguanide triazine-resistant Pediococcus cerevisiae ATCC 808 assessed as reduction in growth; assay type: functional; method in brief: as §1
Pediococcus [6] = assay: Fold increase in resistance, ratio of IC50 for chlorguanide triazine-resistant Pediococcus cerevisiae ATCC 808 to IC50 for sensitive Pediococcus cerevisiae ATCC 808; assay type: functional
Method in brief: (§3)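 Resistant substrains were made by serial transfer in rising concentrations of cycloguanil, and the most resistant isolate of each organism was used. Both strains were assayed turbidimetrically under identical conditions. FIR = IC50 of the resistant strain divided by IC50 of the sensitive parent.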

Lacticaseibacillus casei [7] = assay: Antibacterial activity against sensitive Lactobacillus casei ATCC 7469 assessed as reduction in growth in presence of 0.001 ug/ml folic acid; assay type: functional, organism-based; method in brief: as §2
Escherichia coli [8] = assay: Antibacterial activity against sensitive Escherichia coli ATCC 10536 assessed as reduction in growth; assay type: functional, organism-based
Method in brief: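 Growth inhibition in Sahyun et al. medium plus 0.6% acid-hydrolyzed casein. Growth read as turbidity on a Klett-Summerson photoelectric colorimeter. IC50 is the micromolar concentration giving 50% growth inhibition. Top concentration was 1000 μg/ml, or 100 μg/ml when compound was limited.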

Enterococcus faecium [9] = assay: Antibacterial activity against chlorguanide triazine-resistant Streptococcus faecium ATCC 8043 assessed as reduction in growth in presence of 0.002 ug/ml folic acid; assay type: functional, organism-based; method in brief: as §1
Escherichia coli [10] = assay: Antibacterial activity against sensitive Escherichia coli ATCC 10536 assessed as reduction in growth in presence of p-aminobenzoic acid; assay type: functional, organism-based
Method in brief: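 Reversal test. Drug inhibition was challenged with PABA in Sahyun et al. medium plus 0.6% acid-hydrolyzed casein. Growth read as turbidity on a Klett-Summerson colorimeter. Scored as reversal or nonreversal of the drug inhibition.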

Enterococcus faecium [11] = assay: Antibacterial activity against sensitive Streptococcus faecium ATCC 8043 assessed as reduction in growth; assay type: functional, organism-based; method in brief: as §1
Enterococcus faecium [12] = assay: Antibacterial activity against chlorguanide triazine-resistant Streptococcus faecium ATCC 8043 assessed as reduction in growth; assay type: functional, organism-based; method in brief: as §1
Enterococcus faecium [13] = assay: Fold increase in resistance, ratio of IC50 for chlorguanide triazine-resistant Streptococcus faecium ATCC 8043 to IC50 for sensitive Streptococcus faecium ATCC 8043; assay type: functional
Method in brief: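 Resistant S. faecium substrain raised by serial transfer in increasing chlorguanide triazine. IC50 (µM, 50% growth inhibition by turbidity) was found for resistant and parent strains in folic acid (0.002 µg/ml) medium. Fold increase taken as IC50 resistant / IC50 sensitive.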

Lacticaseibacillus casei [14] = assay: Fold increase in resistance, ratio of IC50 for chlorguanide triazine-resistant Lactobacillus casei ATCC 7469 to IC50 for sensitive Lactobacillus casei ATCC 7469; assay type: functional; method in brief: as §3
Plasmodium berghei [15] = assay: Antimalarial activity against Plasmodium berghei infected in sc dosed mouse assessed as dose required to survivors for period of 60 days; assay type: functional
Method in brief: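 Mice infected with a blood-induced P. berghei inoculum were given one subcutaneous dose in peanut oil. Survivors at 60 days counted as cured. The minimum curative dose is the lowest dose that cured any mouse.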

Lacticaseibacillus casei [16] = assay: Antibacterial activity against chlorguanide triazine-resistant Lactobacillus casei ATCC 7469 assessed as reduction in growth; assay type: functional, organism-based; method in brief: as §1
[17] = Antibacterial activity against sensitive Pediococcus cerevisiae ATCC 808 assessed as reduction; assay type: functional
Method in brief: (§4)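 P. cerevisiae grown with folinic acid at 0.001 μg/ml in the earlier-described medium. Turbidity read on a Klett-Summerson colorimeter. IC50 is the micromolar concentration reducing growth to 50% of control. Top concentration was 1000 μg/ml, or 100 μg/ml when supply was limited.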

Pediococcus [18] = assay: Antibacterial activity against sensitive Pediococcus cerevisiae ATCC 808 assessed as reduction in growth in presence of 0.001 ug/ml folinic acid; assay type: functional; method in brief: as §4
Lacticaseibacillus casei [19] = assay: Antibacterial activity against sensitive Lactobacillus casei ATCC 7469 assessed as reduction; assay type: functional, organism-based; method in brief: as §1

For `CC1(C)N=C(N)N=C(N)N1OCCCOc1cc(Cl)c(Cl)cc1Cl`, the inhibition (Lacticaseibacillus casei [1]) was “inactive”, the inhibition (Enterococcus faecium [2]) was “inactive” and the minimal effective dose (Plasmodium berghei [3]) was 20 mg/kg. For the same compound, the inhibition (Pediococcus [4]) was “inactive”, the IC50 [5] was 800 nM and the “Ratio IC50” value (Pediococcus [6]) was 267. For the same compound, the inhibition (Lacticaseibacillus casei [7]) was “inactive”, the IC50 (Escherichia coli [8]) was 1700 nM and the inhibition (Enterococcus faecium [9]) was “inactive”. The inhibition (Escherichia coli [10]) was “Active”, the IC50 (Enterococcus faecium [11]) was 0.1 nM and the IC50 (Enterococcus faecium [12]) was 19 nM. The “Ratio IC50” value (Enterococcus faecium [13]) was 190, the “Ratio IC50” value (Lacticaseibacillus casei [14]) was 19 and the MCD (Plasmodium berghei [15]) was 160 mg/kg. For the same compound, the IC50 (Lacticaseibacillus casei [16]) was 400 nM, the IC50 [17] was 3 nM and the inhibition (Pediococcus [18]) was “inactive”. It also gave an IC50 (Lacticaseibacillus casei [19]) of 21 nM.
